For ten compounds, MIC results are on record in ChEMBL document CHEMBL4819149, “A facile reaction to access novel structural sulfonyl-hybridized imidazolyl ethanols as potential DNA-targeting antibacterial agents” (Bioorg Med Chem Lett, 2021).

Converted amounts (≈) assume the structure as drawn.

What all share (type): functional
Assay [1] deals with Staphylococcus aureus. Nature of the assay: Antibacterial activity against methicillin-resistant Staphylococcus aureus assessed as bacterial growth inhibition by broth microdilution method. An outline of the steps: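 MIC read by micro broth dilution; values given in μg/mL.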
For a further assay, the system named is Enterococcus faecalis. The assay can be described thus: Antibacterial activity against Enterococcus faecalis assessed as bacterial growth inhibition by broth microdilution method. The essentials:
(§1)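 MIC values reported in µg/mL, determined by broth microdilution in microdilution plates.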

The subject of assay [2] is Staphylococcus aureus. Nature of the assay: Antibacterial activity against Staphylococcus aureus assessed as bacterial growth inhibition by broth microdilution method. An outline of the steps: as §1
Assay [3] concerns Staphylococcus aureus. Nature of the assay: Antibacterial activity against Staphylococcus aureus ATCC 25923 assessed as bacterial growth inhibition by broth microdilution method. The essentials: as §1
In general terms: In broth dilution the organism is exposed to a series of concentrations in liquid medium.

In assay [4] the test system is Staphylococcus aureus. The assay can be described thus: Antibacterial activity against Staphylococcus aureus ATCC 29213 assessed as bacterial growth inhibition by broth microdilution method. An outline of the steps:
as §1

Another assay has as its system Klebsiella pneumoniae. The assay can be described thus: Antibacterial activity against Klebsiella pneumonia assessed as bacterial growth inhibition by broth microdilution method. An outline of the steps:
as §1

In assay [5] the test system is Pseudomonas aeruginosa. Nature of the assay: Antibacterial activity against Pseudomonas aeruginosa ATCC 27853 assessed as bacterial growth inhibition by broth microdilution method. The essentials: as §1
The subject of assay [6] is Pseudomonas aeruginosa. Nature of the assay: Antibacterial activity against Pseudomonas aeruginosa assessed as bacterial growth inhibition by broth microdilution method. The essentials: as §1
The subject of a further assay is Acinetobacter baumannii. Nature of the assay: Antibacterial activity against Acinetobacter baumannii assessed as bacterial growth inhibition by broth microdilution method. An outline of the steps: as §1
In assay [7] the test system is Escherichia coli. Nature of the assay: Antibacterial activity against Escherichia coli assessed as bacterial growth inhibition by broth microdilution method. The essentials: as §1
The test system of assay [8] is Escherichia coli. The assay can be described thus: Antibacterial activity against Escherichia coli ATCC 25922 assessed as bacterial growth inhibition by broth microdilution method. An outline of the steps:
as §1

`Nc1ccc(S(=O)(=O)CC(CO)n2cnc(Br)c2)cc1` (stereo not given): the MIC in the assay with Staphylococcus aureus [1] is 16 mg/L (≈ 44.4 µM); in the assay with Enterococcus faecalis, 64 mg/L (≈ 178 µM); in the assay on Staphylococcus aureus [2], 64 mg/L (≈ 178 µM); with Staphylococcus aureus [3], 64 mg/L (≈ 178 µM); with Staphylococcus aureus [4] it was 64 mg/L (≈ 178 µM); with Klebsiella pneumoniae, 256 mg/L (≈ 711 µM). The MIC is 32 mg/L (≈ 88.8 µM) in the assay with Pseudomonas aeruginosa [5]; 256 mg/L (≈ 711 µM) with Pseudomonas aeruginosa [6]; 64 mg/L (≈ 178 µM) in the assay with Acinetobacter baumannii; 64 mg/L (≈ 178 µM) in the assay with Escherichia coli [7]; 32 mg/L (≈ 88.8 µM) in the assay on Escherichia coli [8].
In the case of `CCCc1nccn1C(CO)CS(=O)(=O)c1ccc(NC(C)=O)cc1` (stereo not given), the MIC with Staphylococcus aureus [1] is 32 mg/L (≈ 87.6 µM); with Enterococcus faecalis it was 16 mg/L (≈ 43.8 µM); in the assay with Staphylococcus aureus [2], 32 mg/L (≈ 87.6 µM); in the assay with Staphylococcus aureus [3] it was 64 mg/L (≈ 175 µM); in the assay on Staphylococcus aureus [4], 32 mg/L (≈ 87.6 µM); in the assay on Klebsiella pneumoniae, 128 mg/L (≈ 350 µM). Besides, the MIC with Pseudomonas aeruginosa [5] worked out at 32 mg/L (≈ 87.6 µM); in the assay on Pseudomonas aeruginosa [6], 256 mg/L (≈ 700 µM); with Acinetobacter baumannii, 32 mg/L (≈ 87.6 µM); in the assay with Escherichia coli [7], 64 mg/L (≈ 175 µM); in the assay with Escherichia coli [8], 64 mg/L (≈ 175 µM).
For the compound `Nc1ccc(S(=O)(=O)CC(CO)n2ccnc2)cc1` (stereo not given), the MIC worked out at 16 mg/L (≈ 56.9 µM) in the assay on Staphylococcus aureus [1]; 32 mg/L (≈ 114 µM) in the assay on Enterococcus faecalis; 32 mg/L (≈ 114 µM) in the assay with Staphylococcus aureus [2]; 64 mg/L (≈ 227 µM) in the assay with Staphylococcus aureus [3]; 64 mg/L (≈ 227 µM) in the assay with Staphylococcus aureus [4]; 128 mg/L (≈ 455 µM) with Klebsiella pneumoniae. For the same compound, the MIC was 64 mg/L (≈ 227 µM) in the assay with Pseudomonas aeruginosa [5]; 256 mg/L (≈ 910 µM) in the assay on Pseudomonas aeruginosa [6]; 128 mg/L (≈ 455 µM) with Acinetobacter baumannii; 128 mg/L (≈ 455 µM) with Escherichia coli [7]; 64 mg/L (≈ 227 µM) with Escherichia coli [8].
`CC(=O)Nc1ccc(S(=O)(=O)CC(CO)n2cnc(C)c2)cc1` (stereo not given): the MIC was found to be 16 mg/L (≈ 47.4 µM) in the assay with Staphylococcus aureus [1]; 64 mg/L (≈ 190 µM) with Enterococcus faecalis; 128 mg/L (≈ 379 µM) in the assay with Staphylococcus aureus [2]; 64 mg/L (≈ 190 µM) in the assay with Staphylococcus aureus [3]; 32 mg/L (≈ 94.8 µM) in the assay on Staphylococcus aureus [4]; 32 mg/L (≈ 94.8 µM) in the assay on Klebsiella pneumoniae. The minimum inhibitory concentration (MIC) was determined as 32 mg/L (≈ 94.8 µM) in the assay on Pseudomonas aeruginosa [5]; 128 mg/L (≈ 379 µM) with Pseudomonas aeruginosa [6]; 64 mg/L (≈ 190 µM) in the assay on Acinetobacter baumannii; 64 mg/L (≈ 190 µM) with Escherichia coli [7]; 64 mg/L (≈ 190 µM) in the assay with Escherichia coli [8].
`Cc1cn(C(CO)CS(=O)(=O)c2ccc(N)cc2)cn1` (stereo not given): the MIC with Staphylococcus aureus [1] worked out at 8 mg/L (≈ 27.1 µM); in the assay on Enterococcus faecalis, 16 mg/L (≈ 54.2 µM); in the assay on Staphylococcus aureus [2] it was 64 mg/L (≈ 217 µM); in the assay on Staphylococcus aureus [3], 32 mg/L (≈ 108 µM); with Staphylococcus aureus [4], 64 mg/L (≈ 217 µM); in the assay with Klebsiella pneumoniae, 32 mg/L (≈ 108 µM). Also, the MIC worked out at 32 mg/L (≈ 108 µM) in the assay with Pseudomonas aeruginosa [5]; 128 mg/L (≈ 433 µM) in the assay with Pseudomonas aeruginosa [6]; 16 mg/L (≈ 54.2 µM) with Acinetobacter baumannii; 64 mg/L (≈ 217 µM) with Escherichia coli [7]; 64 mg/L (≈ 217 µM) in the assay on Escherichia coli [8].
As for `Cc1nccn1C(CO)CS(=O)(=O)c1ccc(N)cc1` (stereo not given), the MIC in the assay on Staphylococcus aureus [1] was 16 mg/L (≈ 54.2 µM); with Enterococcus faecalis it was 8 mg/L (≈ 27.1 µM); in the assay with Staphylococcus aureus [2] it was 128 mg/L (≈ 433 µM); in the assay with Staphylococcus aureus [3] it was 64 mg/L (≈ 217 µM); in the assay on Staphylococcus aureus [4], 64 mg/L (≈ 217 µM); in the assay on Klebsiella pneumoniae it was 128 mg/L (≈ 433 µM). The minimum inhibitory concentration (MIC) was 64 mg/L (≈ 217 µM) in the assay with Pseudomonas aeruginosa [5]; 128 mg/L (≈ 433 µM) in the assay with Pseudomonas aeruginosa [6]; 16 mg/L (≈ 54.2 µM) with Acinetobacter baumannii; 128 mg/L (≈ 433 µM) with Escherichia coli [7]; 32 mg/L (≈ 108 µM) in the assay with Escherichia coli [8].
Turning to `CC(=O)Nc1ccc(S(=O)(=O)CC(CO)n2cnc(Br)c2)cc1` (stereo not given), the MIC in the assay on Staphylococcus aureus [1] was 8 mg/L (≈ 19.9 µM); in the assay with Enterococcus faecalis, 8 mg/L (≈ 19.9 µM); with Staphylococcus aureus [2], 64 mg/L (≈ 159 µM); in the assay with Staphylococcus aureus [3] it was 64 mg/L (≈ 159 µM); with Staphylococcus aureus [4], 32 mg/L (≈ 79.5 µM); in the assay on Klebsiella pneumoniae, 256 mg/L (≈ 636 µM). Besides, the MIC with Pseudomonas aeruginosa [5] worked out at 32 mg/L (≈ 79.5 µM); with Pseudomonas aeruginosa [6], 256 mg/L (≈ 636 µM); in the assay with Acinetobacter baumannii, 64 mg/L (≈ 159 µM); with Escherichia coli [7], 64 mg/L (≈ 159 µM); with Escherichia coli [8], 32 mg/L (≈ 79.5 µM).
Regarding `CC(=O)Nc1ccc(S(=O)(=O)CC(CO)n2cnc(I)c2)cc1` (stereo not given), the minimal inhibitory concentration (MIC) with Staphylococcus aureus [1] stood at 32 mg/L (≈ 71.2 µM); in the assay with Enterococcus faecalis, 64 mg/L (≈ 142 µM); in the assay on Staphylococcus aureus [2], 64 mg/L (≈ 142 µM); in the assay with Staphylococcus aureus [3] it was 64 mg/L (≈ 142 µM); in the assay on Staphylococcus aureus [4], 64 mg/L (≈ 142 µM); with Klebsiella pneumoniae, 64 mg/L (≈ 142 µM). The MIC with Pseudomonas aeruginosa [5] was 32 mg/L (≈ 71.2 µM); with Pseudomonas aeruginosa [6] it was 32 mg/L (≈ 71.2 µM); with Acinetobacter baumannii it was 32 mg/L (≈ 71.2 µM); in the assay on Escherichia coli [7] it was 128 mg/L (≈ 285 µM); in the assay with Escherichia coli [8], 32 mg/L (≈ 71.2 µM).
On to `CCc1nc(I)cn1C(CO)CS(=O)(=O)c1ccc(N)cc1` (stereo not given), for which the MIC was 16 mg/L (≈ 36.8 µM) in the assay on Staphylococcus aureus [1]; 64 mg/L (≈ 147 µM) in the assay on Enterococcus faecalis; 64 mg/L (≈ 147 µM) in the assay with Staphylococcus aureus [2]; 64 mg/L (≈ 147 µM) in the assay on Staphylococcus aureus [3]; 64 mg/L (≈ 147 µM) with Staphylococcus aureus [4]; 256 mg/L (≈ 588 µM) with Klebsiella pneumoniae. Moreover, the MIC in the assay with Pseudomonas aeruginosa [5] was determined as 32 mg/L (≈ 73.5 µM); in the assay with Pseudomonas aeruginosa [6], 256 mg/L (≈ 588 µM); in the assay with Acinetobacter baumannii, 64 mg/L (≈ 147 µM); in the assay on Escherichia coli [7] it was 64 mg/L (≈ 147 µM); in the assay on Escherichia coli [8], 32 mg/L (≈ 73.5 µM).
For `Nc1ccc(S(=O)(=O)CC(CO)n2cnc(I)c2)cc1` (stereo not given), the MIC with Staphylococcus aureus [1] is 64 mg/L (≈ 157 µM); in the assay with Enterococcus faecalis it was 256 mg/L (≈ 629 µM); with Staphylococcus aureus [2], 64 mg/L (≈ 157 µM); in the assay with Staphylococcus aureus [3], 64 mg/L (≈ 157 µM); in the assay with Staphylococcus aureus [4], 64 mg/L (≈ 157 µM); in the assay with Klebsiella pneumoniae it was 256 mg/L (≈ 629 µM). The MIC with Pseudomonas aeruginosa [5] was 32 mg/L (≈ 78.6 µM); with Pseudomonas aeruginosa [6], 256 mg/L (≈ 629 µM); in the assay with Acinetobacter baumannii, 64 mg/L (≈ 157 µM); in the assay with Escherichia coli [7], 64 mg/L (≈ 157 µM); in the assay on Escherichia coli [8], 32 mg/L (≈ 78.6 µM).

In general, MIC refers to the lowest concentration found to suppress growth.
